Calls of active or inactive are those of the source. The calls are words filed in the database; no cut-off is given here.
Tests used:
[1] = target: Protein cereblon/Zinc finger protein Aiolos (Homo sapiens) (UniProt Q96SW2+Q9UKT9); experiment: PROTAC activity at CRBN/IKZF3 in human MM1.S cells assessed as induction of IKZF3 degradation at 1 uM incubated for 16 hrs by western blot analysis; format: cell-based
Method in brief: (§1)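 MM.1S cells treated 16 h at the stated concentration. Lysed, run on SDS-PAGE and transferred to PVDF. Probed with primary antibodies overnight at 4 °C, then HRP secondaries, with ECL detection. Band densitometry normalized to loading control and to DMSO-treated cells. Averages of at least three independent experiments.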

[2] = target: T1, von Hippel-Lindau disease tumor suppressor/IAP (Homo sapiens) (UniProt P98170+Q13489+Q13490+P40337); experiment: PROTAC activity at VHL/IAP in human MM1.S cells assessed as induction of VHL30 degradation at 1 uM incubated for 16 hrs by western blot analysis; format: cell-based; method in brief: as §1
T1 sequence (P40337 whole entry, looked up): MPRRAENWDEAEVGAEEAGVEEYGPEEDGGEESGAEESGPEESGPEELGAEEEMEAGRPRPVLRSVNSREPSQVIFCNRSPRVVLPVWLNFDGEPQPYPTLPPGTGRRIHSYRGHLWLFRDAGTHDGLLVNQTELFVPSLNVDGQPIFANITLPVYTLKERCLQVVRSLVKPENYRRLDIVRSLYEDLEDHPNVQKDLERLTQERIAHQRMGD
T1 sequence (P98170 whole entry, looked up): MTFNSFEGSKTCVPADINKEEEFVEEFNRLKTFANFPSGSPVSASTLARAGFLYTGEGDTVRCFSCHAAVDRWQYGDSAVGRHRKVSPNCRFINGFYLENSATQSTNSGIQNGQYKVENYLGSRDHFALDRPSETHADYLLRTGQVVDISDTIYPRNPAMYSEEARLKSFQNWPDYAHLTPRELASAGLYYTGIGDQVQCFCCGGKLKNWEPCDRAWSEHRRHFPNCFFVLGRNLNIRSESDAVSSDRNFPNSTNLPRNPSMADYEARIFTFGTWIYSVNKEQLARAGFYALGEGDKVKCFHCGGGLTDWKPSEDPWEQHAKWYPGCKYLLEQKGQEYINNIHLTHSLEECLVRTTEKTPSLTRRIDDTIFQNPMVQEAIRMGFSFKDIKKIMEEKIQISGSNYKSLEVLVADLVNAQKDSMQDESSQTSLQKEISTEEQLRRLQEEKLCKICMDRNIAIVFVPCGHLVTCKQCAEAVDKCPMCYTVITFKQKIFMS
T1 sequence (Q13489 whole entry, looked up): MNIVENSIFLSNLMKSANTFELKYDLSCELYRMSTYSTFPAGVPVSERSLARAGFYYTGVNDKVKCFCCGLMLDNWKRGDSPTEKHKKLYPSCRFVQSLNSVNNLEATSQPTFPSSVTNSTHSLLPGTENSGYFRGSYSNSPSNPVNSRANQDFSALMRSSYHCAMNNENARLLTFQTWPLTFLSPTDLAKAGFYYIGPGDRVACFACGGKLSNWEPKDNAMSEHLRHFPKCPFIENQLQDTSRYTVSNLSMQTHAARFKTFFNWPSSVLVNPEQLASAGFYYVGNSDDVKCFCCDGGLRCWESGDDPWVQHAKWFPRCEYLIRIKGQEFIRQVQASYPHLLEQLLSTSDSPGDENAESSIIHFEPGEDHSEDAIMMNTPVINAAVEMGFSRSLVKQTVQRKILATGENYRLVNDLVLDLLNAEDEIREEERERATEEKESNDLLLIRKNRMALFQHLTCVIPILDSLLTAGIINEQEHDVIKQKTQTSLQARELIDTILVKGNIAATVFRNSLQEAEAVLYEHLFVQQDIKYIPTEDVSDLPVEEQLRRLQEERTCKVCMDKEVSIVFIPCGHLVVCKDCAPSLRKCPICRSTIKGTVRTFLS
T1 sequence (Q13490 whole entry, looked up): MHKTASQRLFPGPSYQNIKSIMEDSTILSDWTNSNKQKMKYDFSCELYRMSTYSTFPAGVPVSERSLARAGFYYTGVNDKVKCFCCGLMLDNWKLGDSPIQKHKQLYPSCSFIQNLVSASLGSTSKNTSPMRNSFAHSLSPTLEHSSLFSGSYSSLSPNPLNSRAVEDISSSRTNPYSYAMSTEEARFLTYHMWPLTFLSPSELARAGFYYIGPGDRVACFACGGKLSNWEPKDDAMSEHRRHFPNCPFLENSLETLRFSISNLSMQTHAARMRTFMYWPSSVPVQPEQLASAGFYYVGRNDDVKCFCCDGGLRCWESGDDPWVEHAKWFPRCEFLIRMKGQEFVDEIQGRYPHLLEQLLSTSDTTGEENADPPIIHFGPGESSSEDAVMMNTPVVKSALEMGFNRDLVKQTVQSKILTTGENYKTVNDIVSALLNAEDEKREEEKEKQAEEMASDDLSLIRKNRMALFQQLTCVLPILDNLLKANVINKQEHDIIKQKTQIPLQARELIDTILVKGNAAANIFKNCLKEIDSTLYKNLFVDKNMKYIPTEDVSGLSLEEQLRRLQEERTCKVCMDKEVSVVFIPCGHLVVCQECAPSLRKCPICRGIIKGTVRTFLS

[3] = target: T2, von Hippel-Lindau disease tumor suppressor/Baculoviral IAP repeat-containing protein 2 (Homo sapiens) (UniProt Q13490+P40337); experiment: PROTAC activity at VHL/IAP in human HG-3 cells harboring wild type VHL assessed as induction of cIAP1 degradation at 1 uM incubated for 16 hrs by western blot analysis; format: cell-based
T2 sequence (P40337 whole entry, looked up): as the sequence (P40337 whole entry, looked up) above
T2 sequence (Q13490 whole entry, looked up): as the sequence (Q13490 whole entry, looked up) above
Method in brief: (§2)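 HG3 cells expressing Cas9 (lentiviral, blasticidin-selected) transduced with sgRNA against VHL or control luciferase (≥95% tomato-positive by FACS at 48 h); treated 1 μM for 16 h; lysed, SDS-PAGE, PVDF immunoblot with ECL detection, bands quantified by densitometry.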

[4] = target: Baculoviral IAP repeat-containing protein 2 (Homo sapiens) (UniProt Q13490); experiment: Induction of cIAP1 degradation in human VHL knock-out HG-3 cells at 1 uM incubated for 16 hrs by western blot analysis; format: cell-based; method in brief: as §2
Baculoviral IAP repeat-containing protein 2 (Homo sapiens), sequence (Q13490 whole entry): as the sequence (Q13490 whole entry, looked up) above

[5] = target: T3, von Hippel-Lindau disease tumor suppressor/E3 ubiquitin-protein ligase XIAP (Homo sapiens) (UniProt P98170+P40337); experiment: PROTAC activity at VHL/IAP in human HG-3 cells harboring wild type VHL assessed as induction of XIAP degradation at 1 uM incubated for 16 hrs by western blot analysis; format: cell-based; method in brief: as §2
T3 sequence (P40337 whole entry, looked up): as the sequence (P40337 whole entry, looked up) above
T3 sequence (P98170 whole entry, looked up): as the sequence (P98170 whole entry, looked up) above

[6] = target: von Hippel-Lindau disease tumor suppressor/Baculoviral IAP repeat-containing protein 3 (Homo sapiens) (UniProt Q13489+P40337); experiment: PROTAC activity at VHL/IAP in human MM1.S cells assessed as induction of cIAP2 degradation at 0.1 to 1 uM incubated for 16 hrs by western blot analysis; format: cell-based; conditions: dose 0.1-1 µM
von Hippel-Lindau disease tumor suppressor/Baculoviral IAP repeat-containing protein 3 (Homo sapiens), sequence (P40337 whole entry, looked up): as the sequence (P40337 whole entry, looked up) above
von Hippel-Lindau disease tumor suppressor/Baculoviral IAP repeat-containing protein 3 (Homo sapiens), sequence (Q13489 whole entry, looked up): as the sequence (Q13489 whole entry, looked up) above
Method in brief: (§3)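 MM.1S cells (RPMI-1640, 10% FBS, 1% pen/strep, 1% L-glutamine, 37 °C, 5% CO2) exposed to compound or DMSO for 16 h. Lysed in IP lysis buffer, SDS-PAGE, PVDF transfer, primary antibody overnight at 4 °C, HRP secondary, ECL detection. Bands quantified densitometrically, normalized to loading control and DMSO, reported as remaining protein; at least three independent experiments.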

[7] = target: T2, von Hippel-Lindau disease tumor suppressor/Baculoviral IAP repeat-containing protein 2 (Homo sapiens); experiment: PROTAC activity at VHL/IAP in human MM1.S cells assessed as induction of cIAP1 degradation at 0.1 to 1 uM incubated for 16 hrs by western blot analysis; format: cell-based; conditions: dose 0.1-1 µM; method in brief: as §3
[8] = target: T1, von Hippel-Lindau disease tumor suppressor/IAP (Homo sapiens); experiment: PROTAC activity at VHL/IAP in human MM1.S cells assessed as induction of VHL30 degradation by measuring remaining protein level at 0.1 uM incubated for 16 hrs by western blot analysis; format: cell-based; method in brief: as §1
[9] = target: T3, von Hippel-Lindau disease tumor suppressor/E3 ubiquitin-protein ligase XIAP (Homo sapiens); experiment: PROTAC activity at VHL/IAP in human MM1.S cells assessed as induction of XIAP degradation at 0.1 to 1 uM incubated for 16 hrs by western blot analysis; format: cell-based; conditions: dose 0.1-1 µM; method in brief: as §1
[10] = target: von Hippel-Lindau disease tumor suppressor (Homo sapiens) (UniProt P40337); experiment: Induction of VHL30 degradation in human MM1.S cells assessed as remaining protein level at 0.1 uM incubated for 16 hrs by western blot analysis; format: cell-based; method in brief: as §1
[11] = target: Baculoviral IAP repeat-containing protein 2 (Homo sapiens) (UniProt Q13490); experiment: Induction of cIAP1 degradation in human MM1.S cells at 1 uM incubated for 16 hrs by western blot analysis; format: cell-based; method in brief: as §1
[12] = target: Baculoviral IAP repeat-containing protein 2 (Homo sapiens) (UniProt Q13490); experiment: Induction of cIAP1 degradation in human MM1.S cells assessed as remaining protein level at 0.1 uM incubated for 16 hrs by western blot analysis; format: cell-based
Method in brief: (§4)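 Lysed, run on SDS-PAGE and transferred to PVDF. Probed with primary antibodies overnight at 4 °C, then HRP secondaries, with ECL detection. Band densitometry normalized to loading control and to DMSO-treated cells. Averages of at least three independent experiments.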

[13] = target: Baculoviral IAP repeat-containing protein 3 (Homo sapiens) (UniProt Q13489); experiment: Induction of cIAP2 degradation in human MM1.S cells assessed as remaining protein level at 0.1 uM incubated for 16 hrs by western blot analysis; format: cell-based; method in brief: as §4
[14] = system: RPMI-8226; experiment: Cytotoxicity against human RPMI-8226 cells assessed as reduction in cell viability measured after 96 hrs in presence of TNF-alpha by CellTiter-Glo luminescent assay; format: functional, cell-based; conditions: RPMI-8226, 96 h
Method in brief: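 Cells kept in RPMI-1640 with 10% FBS, 1% penicillin/streptomycin and 1% L-glutamine at 37 °C, 5% CO2. Seeded with compounds and incubated 96 h at 37 °C with TNF-α at 1 ng/mL. Viability read by CellTiter-Glo luminescence and normalized to DMSO-treated control. Mean ± SD of biological triplicates.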

[15] = target: Protein cereblon/E3 ubiquitin-protein ligase XIAP (Homo sapiens) (UniProt P98170+Q96SW2); experiment: PROTAC activity at CRBN/IAP in human MM1.S cells assessed as induction of XIAP degradation by measuring remaining protein level at 0.1 uM incubated for 16 hrs by western blot analysis; format: cell-based; method in brief: as §1
[16] = target: Protein cereblon/Baculoviral IAP repeat-containing protein 2 (Homo sapiens) (UniProt Q13490+Q96SW2); experiment: PROTAC activity at CRBN/IAP in human MM1.S cells assessed as induction of cIAP1 degradation by measuring remaining protein level at 0.1 uM incubated for 16 hrs by western blot analysis; format: cell-based; method in brief: as §1
[17] = target: Protein cereblon-IAP (Homo sapiens) (UniProt P98170+Q13489+Q13490+Q96SW2); experiment: PROTAC activity at CRBN/IAP in human MM1.S cells assessed as induction of CRBN degradation by measuring remaining protein level at 0.1 uM incubated for 16 hrs by western blot analysis; format: cell-based; method in brief: as §1
[18] = target: Protein cereblon/Baculoviral IAP repeat-containing protein 3 (Homo sapiens) (UniProt Q13489+Q96SW2); experiment: PROTAC activity at CRBN/IAP in human MM1.S cells assessed as induction of cIAP2 degradation by measuring remaining protein level at 0.1 uM incubated for 16 hrs by western blot analysis; format: cell-based; method in brief: as §1

CN[C@@H](C)C(=O)N[C@H](C(=O)N1C[C@@H](Oc2cccc(OCCCCCOCCCCCOCCCCCCNc3cccc4c3C(=O)N(C3CCC(=O)NC3=O)C4=O)c2)C[C@H]1C(=O)N[C@@H]1CCCc2ccccc21)C1CCCCC1 (stereo not given in full)
Activity [1]: Active

CN[C@@H](C)C(=O)N[C@H](C(=O)N1C[C@@H](Oc2cccc(OCCCCOCCCC(=O)N[C@H](C(=O)N3C[C@H](O)C[C@H]3C(=O)NCc3ccc(-c4scnc4C)cc3)C(C)(C)C)c2)C[C@H]1C(=O)N[C@@H]1CCCc2ccccc21)C1CCCCC1
Activity [2]: Active

CN[C@@H](C)C(=O)N[C@H](C(=O)N1C[C@@H](Oc2cccc(OCCOCCOCC(=O)N[C@H](C(=O)N3C[C@H](O)C[C@H]3C(=O)NCc3ccc(-c4scnc4C)cc3)C(C)(C)C)c2)C[C@H]1C(=O)N[C@@H]1CCCc2ccccc21)C1CCCCC1
Activity [3]: Active | Activity [4]: Active | Activity [5]: Active

CN[C@@H](C)C(=O)N[C@H](C(=O)N1C[C@@H](Oc2cccc(OCCCCC(=O)N[C@H](C(=O)N3C[C@H](O)C[C@H]3C(=O)NCc3ccc(-c4scnc4C)cc3)C(C)(C)C)c2)C[C@H]1C(=O)N[C@@H]1CCCc2ccccc21)C1CCCCC1
Activity [6]: Active | Activity [7]: Active | Activity [8]: 38% | Activity [9]: Active

CN[C@@H](C)C(=O)N[C@H](C(=O)N1C[C@@H](Oc2ccccc2)C[C@H]1C(=O)N[C@@H]1CCCc2ccccc21)C1CCCCC1
Activity [10]: 72% | Activity [11]: Active | Activity [12]: 7% | Activity [13]: 47%

CN[C@@H](C)C(=O)N[C@H](C(=O)N1C[C@@H](Oc2cccc(OCCCCOCCCCNc3cccc4c3C(=O)N(C3CCC(=O)NC3=O)C4=O)c2)C[C@H]1C(=O)N[C@@H]1CCCc2ccccc21)C1CCCCC1 (stereo not given in full)
Activity [1]: Active

CN[C@@H](C)C(=O)N[C@H](C(=O)N1CC(Oc2cccc(OCCCCCCOCCCCCCOCC(=O)N[C@H](C(=O)N3C[C@H](O)C[C@H]3C(=O)NCc3ccc(-c4scnc4C)cc3)C(C)(C)C)c2)C[C@H]1C(=O)N[C@@H]1CCCc2ccccc21)C1CCCCC1 (single isomer, unassigned)
Activity [3]: Active | Activity [4]: Active | Activity [5]: Active

CN[C@@H](C)C(=O)N[C@H](C(=O)N1C[C@@H](Oc2cccc(OCCCCC(=O)N[C@H](C(=O)N3C[C@@H](O)C[C@H]3C(=O)NCc3ccc(-c4scnc4C)cc3)C(C)(C)C)c2)C[C@H]1C(=O)N[C@@H]1CCCc2ccccc21)C1CCCCC1
IC50 [14]: > 5 µM

CN[C@@H](C)C(=O)N[C@H](C(=O)N1C[C@@H](Oc2cccc(OCCCCCCCCNc3cccc4c3C(=O)N(C3CCC(=O)NC3=O)C4=O)c2)C[C@H]1C(=O)N[C@@H]1CCCc2ccccc21)C1CCCCC1 (stereo not given in full)
Activity [15]: 4% | Activity [16]: 5% | Activity [17]: 90% | Activity [18]: 14%

CN[C@@H](C)C(=O)N[C@H](C(=O)N1C[C@@H](Oc2cccc(OCCCCCCCC(=O)N[C@H](C(=O)N3C[C@H](O)C[C@H]3C(=O)NCc3ccc(-c4scnc4C)cc3)C(C)(C)C)c2)C[C@H]1C(=O)N[C@@H]1CCCc2ccccc21)C1CCCCC1
Activity [3]: Active | Activity [4]: Active | Activity [5]: Active

Reference: ChEMBL document CHEMBL5338733, “Heterobifunctional Ligase Recruiters Enable pan-Degradation of Inhibitor of Apoptosis Proteins” (J Med Chem, 2023)
